One block for each compound: values may come before it. Active and inactive are the calls of the source. No cut-off for these calls is given here.
Columns and labels:
Type in all cases: functional, cell-based
[1] = target: T1, Proteinase-activated receptor 2 (Homo sapiens, UniProt P55085); experiment: Antagonist activity at PAR2 receptor in human HT-29 cells assessed as inhibition of intracellular calcium release
T1 sequence (P55085 whole entry): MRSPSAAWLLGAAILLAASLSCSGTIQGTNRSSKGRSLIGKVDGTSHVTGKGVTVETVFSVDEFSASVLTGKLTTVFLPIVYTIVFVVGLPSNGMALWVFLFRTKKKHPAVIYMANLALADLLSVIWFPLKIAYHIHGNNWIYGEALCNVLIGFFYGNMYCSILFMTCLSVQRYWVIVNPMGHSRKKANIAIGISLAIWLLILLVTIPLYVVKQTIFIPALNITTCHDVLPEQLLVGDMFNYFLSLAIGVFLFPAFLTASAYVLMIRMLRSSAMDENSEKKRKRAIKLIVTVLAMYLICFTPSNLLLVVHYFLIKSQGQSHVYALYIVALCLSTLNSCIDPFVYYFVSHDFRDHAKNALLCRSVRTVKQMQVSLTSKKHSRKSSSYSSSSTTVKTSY

[2] = target: T1, Proteinase-activated receptor 2; experiment: Agonist activity at PAR2 receptor in human HT-29 cells assessed as induction of intracellular calcium release
[3] = target: Proteinase-activated receptor 2 (Homo sapiens) (UniProt P55085); experiment: Agonist activity at PAR2 receptor in human HT-29 cells assessed as induction of intracellular calcium release at 50 uM relative to […]
Outline: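 HT29 cells loaded with Fluo-3 AM in HBSS/HEPES/probenecid, pH 7.4. Compounds were tested at one concentration, 50 μM, and Ca2+ release (ex 495/em 520 nm, 60 s read) was expressed relative to 2-furoyl-LIGRLI-NH2 at the same concentration.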

[4] = target: Proteinase-activated receptor 2 (Homo sapiens) (UniProt P55085); experiment: Antagonist activity at PAR2 receptor in human HT-29 cells assessed as inhibition of intracellular calcium release at 5 uM relative to SLIGRLI-NH2; parameters: scale not given: the % may be the effect or the level left
Outline: (§1)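 Single-point inhibition in Fluo-3-loaded HT29 cells. Antagonist was given at 5 or 50 μM before 2.5 μM SLIGRLI-NH2. Calcium efflux was read as fluorescence and expressed as percent inhibition, with 100% meaning complete block.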

[5] = target: Proteinase-activated receptor 2 (Homo sapiens) (UniProt P55085); experiment: Antagonist activity at PAR2 receptor in human HT-29 cells assessed as inhibition of intracellular calcium release at 50 uM relative to SLIGRLI-NH2; outline: as §1
[6] = target: Proteinase-activated receptor 2 (Homo sapiens) (UniProt P55085); experiment: Agonist activity at PAR2 receptor in human HT-29 cells assessed as induction of intracellular calcium release at 1 uM relative to SLIGRLI-NH2
Outline: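 HT29 cells, Fluo-3 AM loaded, in HBSS/HEPES/probenecid buffer pH 7.4 with 2% DMSO final. Each agonist given once at 1 μM. Fluorescence (ex 495/em 520 nm) was read over 60 s after addition, and iCa2+ release was compared with SLIGRLI-NH2.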

[7] = target: T2, Proteinase-activated receptor 1 (Homo sapiens) (UniProt P25116); experiment: Agonist activity at human PAR1 receptor in HEK293 cells relative to TFLLR-NH2
T2 sequence (whole entry): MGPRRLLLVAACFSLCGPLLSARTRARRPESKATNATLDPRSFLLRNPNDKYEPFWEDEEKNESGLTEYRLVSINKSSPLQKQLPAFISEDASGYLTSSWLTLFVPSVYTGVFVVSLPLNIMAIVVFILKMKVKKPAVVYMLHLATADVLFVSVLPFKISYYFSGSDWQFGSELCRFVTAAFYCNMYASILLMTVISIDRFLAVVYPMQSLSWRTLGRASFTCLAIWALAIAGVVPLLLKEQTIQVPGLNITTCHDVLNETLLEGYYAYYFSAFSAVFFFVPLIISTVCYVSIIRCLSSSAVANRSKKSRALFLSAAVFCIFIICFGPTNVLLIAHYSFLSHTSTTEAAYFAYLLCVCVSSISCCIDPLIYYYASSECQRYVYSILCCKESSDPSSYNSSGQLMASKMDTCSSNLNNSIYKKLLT

[8] = target: T1, Proteinase-activated receptor 2; experiment: Agonist activity at human PAR2 receptor in HEK293 cells assessed as induction of intracellular calcium release

SMILES: CC(C)C[C@H](NC(=O)c1ccco1)C(=O)N[C@@H](CC1CCCCC1)C(N)=O
- Activity [3]: 43%

SMILES: CC[C@H](C)[C@H](NC(=O)[C@H](CC1CCCCC1)NC(=O)c1ccno1)C(=O)N1CCC2(CCc3ccccc32)CC1
- IC50 ([1]; read-out: pIC50 (converted)): 7.94 µM
- Activity [4]: 40%
- inhibition [5]: Active

SMILES: CC[C@H](C)[C@H](NC(=O)[C@H](CC1CCCCC1)NC(=O)c1ccno1)C(=O)Nc1cccc2ccccc12
- Activity [4]: 40%

SMILES: CC(C)C[C@H](NC(=O)c1ccco1)C(=O)N[C@@H](Cc1ccc(F)cc1)C(N)=O
- Activity [3]: 19%

SMILES: CC[C@H](C)[C@H](NC(=O)[C@H](CC1CCCCC1)NC(=O)c1ccno1)C(=O)NCCC(=O)N1CCC(CN)CC1
- Activity [6]: 97%

SMILES: CC[C@H](C)[C@H](NC(=O)[C@@H](NC(=O)c1ccco1)C1CCCCC1)C(N)=O
- Activity [3]: 12%

SMILES: CC[C@H](C)[C@H](NC(=O)[C@H](CC1CCCCC1)NC(=O)c1ccno1)C(=O)Nc1ccccc1-c1ccccc1
- Activity [4]: 40%

SMILES: CC[C@H](C)[C@H](NC(=O)[C@H](CC1CCCCC1)NC(=O)c1ccno1)C(=O)NCCC(=O)Nc1ccc(CCN)cc1
- Activity [6]: 130%

SMILES: CC[C@H](C)[C@H](NC(=O)[C@H](CC1CCCCC1)NC(=O)c1cnccn1)C(N)=O
- EC50 [8]: > 100 µM

SMILES: CC[C@H](C)C(NC(=O)[C@H](CC1CCCCC1)NC(=O)c1ccno1)C(=O)NCCC(=O)NCc1cccnc1 (single isomer, unassigned)
- Activity [6]: 122%

SMILES: CC[C@H](C)[C@H](NC(=O)[C@H](CC1CCCCC1)NC(=O)c1ccno1)C(=O)NCCCN
- Activity [6]: 57%

SMILES: CC[C@H](C)[C@H](NC(=O)[C@H](CC1CCCCC1)NC(=O)c1coc(C)n1)C(N)=O
- EC50 [8]: > 100 µM

SMILES: CC[C@H](C)[C@H](NC(=O)[C@H](CC1CCCCC1)NC(=O)c1ccno1)C(=O)NC1CCN([C@@H](CC(C)C)C(=O)N2CCC(CN)CC2)C1=O (stereo partly specified)
- EC50 [2]: 13.5 µM

SMILES: CC[C@H](C)[C@H](NC(=O)[C@H](CC(C)C)NC(=O)c1ccco1)C(N)=O
- Activity [3]: 38%

SMILES: CC[C@H](C)[C@H](NC(=O)[C@H](CC1CCCCC1)NC(=O)c1ccno1)C(=O)N1CCCC(C(=O)N2CCC(CN)CC2)C1 (stereo partly specified)
- EC50 [2]: 17.1 µM

SMILES: CC[C@H](C)[C@H](NC(=O)[C@H](CC1CCCCC1)NC(=O)c1ccno1)C(=O)N[C@H]1CCC2SC[C@@H](C(=O)N3CCC(CN)CC3)N2C1=O (stereo partly specified)
- EC50 ([2]; ht-29): 6.1 µM

SMILES: CC[C@H](C)[C@H](NC(=O)[C@H](CC1CCCCC1)NC(=O)c1ccno1)C(=O)NCCCCCN
- Activity [6]: 60%

SMILES: CC[C@H](C)[C@H](NC(=O)[C@H](CC1CCCCC1)NC(=O)c1ccco1)C(N)=O
- Activity [3]: 58%
- EC50 [8]: > 50 µM

SMILES: CC[C@H](C)[C@H](NC(=O)[C@H](CC1CCCCC1)NC(=O)c1ccno1)C(=O)Nc1cccc(C(=O)N2CCC(CN)CC2)c1
- EC50 [2]: 2.2 µM

More lines, now with the values ahead:

- IC50 ([1]; read-out: IC50): 57 µM
SMILES: CC[C@H](C)[C@H](NC(=O)[C@H](CC1CCCCC1)NC(=O)c1ccno1)C(=O)Nc1ccc(CC(=O)N2CCOCC2)cc1

- EC50 [2]: 7.1 µM
SMILES: CC[C@H](C)[C@H](NC(=O)[C@H](CC1CCCCC1)NC(=O)c1ccno1)C(=O)N1CCCCC1C(=O)N1CCC(CN)CC1 (stereo partly specified)

- Activity [4]: 40%
SMILES: CC[C@H](C)[C@H](NC(=O)[C@H](CC1CCCCC1)NC(=O)c1ccno1)C(=O)N1CCN(c2ccccc2)CC1

- Activity [4]: 40%
SMILES: CC[C@H](C)[C@H](NC(=O)[C@H](CC1CCCCC1)NC(=O)c1ccno1)C(=O)N1CCN(c2ccccc2C)CC1

- Activity [6]: 130%
SMILES: CC[C@H](C)[C@H](NC(=O)[C@H](CC1CCCCC1)NC(=O)c1ccno1)C(=O)NCCCCC(=O)NCc1cccnc1

- Activity [3]: 67%
- Activity [7]: Active
SMILES: CC[C@H](C)[C@H](NC(=O)[C@H](Cc1ccccc1)NC(=O)c1ccco1)C(N)=O

- EC50 [2]: 13.7 µM
SMILES: CC[C@H](C)[C@H](NC(=O)[C@H](CC1CCCCC1)NC(=O)c1ccno1)C(=O)N1CCC(C(=O)N2CCC(CN)CC2)CC1

- Activity [6]: 181%
SMILES: CC[C@H](C)[C@H](NC(=O)[C@H](CC1CCCCC1)NC(=O)c1ccno1)C(=O)NCCCCC(=O)N1CCC(CN)CC1

- EC50 [2]: > 50 µM
SMILES: CC[C@H](C)[C@H](NC(=O)[C@H](CC1CCCCC1)NC(=O)c1ccno1)C(=O)Nc1ccc(C(=O)N2CCC(CN)CC2)cc1

- Activity [6]: 142%
SMILES: CC[C@H](C)[C@H](NC(=O)[C@H](CC1CCCCC1)NC(=O)c1ccno1)C(=O)NCCCCC(=O)Nc1ccc(CCN)cc1

- Activity [4]: 40%
SMILES: CC[C@H](C)[C@H](NC(=O)[C@H](CC1CCCCC1)NC(=O)c1ccno1)C(=O)N1CCc2ccccc2C1

- Activity [3]: 22%
SMILES: CC(C)C[C@H](NC(=O)c1ccco1)C(=O)N[C@@H](Cc1ccccc1)C(N)=O

- EC50 [2]: 1.1 µM
SMILES: CC[C@H](C)[C@H](NC(=O)[C@H](CC1CCCCC1)NC(=O)c1ccno1)C(=O)NCc1ccc(C(=O)N2CCC(CN)CC2)cc1

Source: ChEMBL document CHEMBL1268911, “Novel agonists and antagonists for human protease activated receptor 2” (J Med Chem, 2010)
